Activity calls are given as the source filed them. No cut-off for these calls is given here.
Key:
Mus musculus [1] = experiment: Suppression of blood glucose concentration in GLP1(9-36)NH2-treated ob/ob C57Bl/6J mouse model of T2DM at 30 mg/kg, po dosed 1 hrs before test and treated with 60 mg/kg, po OATP/MRP2 inhibitor rifampicin 2.5 hrs prior to oral glucose-tolerance test; format: functional, organism-based
In short: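 Male ob/ob mice aged 10–11 weeks, n=7, randomised on blood glucose and fasted overnight. Rifampicin 60 mg/kg p.o. 2.5 h before the oGTT, compound 30 mg/kg p.o. 1 h before, GLP1(9-36)NH2 i.p. 15 min before, each given as indicated. Glucose 2 g/kg orally. Tail-vein glucose by glucometer at 0, 15, 30, 60 and 90 min.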

[2] = Oral bioavailability in Wistar rat at 10 mg/kg administered as single dose treated 2 hrs after dosing with 40 mg/kg, po OATP/MRP2 inhibitor rifampicin and measured up to 24 hrs ESI-LC/MS-MS analysis; format: ADME, organism-based; settings: in vivo
In short: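 Male Wistar rats (n=3 per route) pretreated orally with rifampicin 40 mg/kg (0.6% methylcellulose, 0.5% Tween 80 in water) 2 h before compound, given 3 mg/kg i.v. in Glycoferol/Cremophor-water solution or 10 mg/kg p.o. wet-milled suspension. Plasma sampled up to 24 h; ESI-LC/MS-MS after acetonitrile precipitation (LOQ 1 ng/mL); noncompartmental analysis.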

[3] = Cmax in C57Bl6 mouse at 10 mg/kg, po administered as single dose measured up to 24 hrs ESI-LC/MS-MS analysis; format: ADME, organism-based; design: dose 10 mg/kg, route oral; settings: in vivo
In short: (§1)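 Single dose of compound: 3 mg/kg i.v. in solution (75% water : 25% of 75% Glycoferol/25% Cremophor) or 10 mg/kg p.o. as wet-milled suspension (0.6% methylcellulose, 0.5% Tween 80 in water); male Wistar rats n=3 per route, female C57Bl6 mice n=24 per route. Plasma sampled 0.25–24 h (p.o.), 0.083–24 h (i.v.); heparinized plasma, acetonitrile precipitation, ESI-LC/MS-MS (LOQ 1 ng/mL rat, 5 ng/mL mouse); noncompartmental analysis, linear trapezoidal.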

[4] = Chemical stability in presence of GSH; format: physicochemical
[5] = target: Voltage-gated inwardly rectifying potassium channel KCNH2 (Homo sapiens, UniProt Q12809); experiment: Inhibition of human ERG by patch clamp assay
[6] = Volume of distribution at steady state in C57Bl6 mouse at 3 mg/kg, iv administered as single dose measured up to 24 hrs ESI-LC/MS-MS analysis; format: ADME, organism-based; settings: in vivo, read-out: Vdss
In short: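 Single dose of 3 mg/kg i.v. in water/Glycoferol/Cremophor solution to female C57Bl6 mice (n=24) or male Wistar rats (n=3). In rats, rifampicin 40 mg/kg p.o. was given 2 h before dosing where indicated. Plasma sampled at 0.083–24 h. ESI-LC/MS-MS after acetonitrile precipitation. Non-compartmental analysis.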

[7] = AUClast in Wistar rat at 10 mg/kg, po administered as single dose measured up to 24 hrs ESI-LC/MS-MS analysis; format: ADME, organism-based; design: dose 10 mg/kg, time < 24 hr, route oral; settings: in vivo; in short: as §1
[8] = Oral bioavailability in C57Bl6 mouse at 10 mg/kg administered as single dose measured up to 24 hrs ESI-LC/MS-MS analysis; format: ADME, organism-based; settings: in vivo; in short: as §1
[9] = Permeability from apical and basolateral in human Caco2/TC7 cells at pH 7.4 in presence of 0.5% BSA; format: ADME, cell-based; settings: caco2/tc7, pH 7.4
[10] = AUClast in C57Bl6 mouse at 10 mg/kg, po administered as single dose measured up to 24 hrs ESI-LC/MS-MS analysis; format: ADME, organism-based; design: dose 10 mg/kg, time < 24 hr, route oral; settings: in vivo; in short: as §1
Cytochrome P450 3A4 = Cytochrome P450 3A4 (Homo sapiens, UniProt P08684); experiment: Inhibition of CYP3A4 (unknown origin) using midazolam substrate; format: ADME
[11] = Drug recovery in iv dosed rat bile assessed as metabolically unchanged compound level in rat fistula study; format: ADME, organism-based; settings: read-out: Drug recovery
[12] = Chemical stability in pH 1.1 buffer; format: physicochemical
Mus musculus [13] = experiment: Suppression of blood glucose concentration in GLP-1R (-/-) C57Bl/6J mouse model at 30 mg/kg, po dosed 1 hrs before test and treated with 60 mg/kg, po OATP/MRP2 inhibitor rifampicin 2.5 hrs prior to oral glucose-tolerance test; format: functional, organism-based
In short: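 GLP-1R-/- male mice aged 10 weeks, n=6, fasted overnight. Rifampicin 60 mg/kg p.o. 2.5 h before the oGTT, compound p.o. 1 h before, with or without GLP1(9-36)NH2 i.p. 15 min before. Glucose 2 g/kg orally. Tail-vein blood glucose by glucometer at 0, 15, 30, 60 and 90 min.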

[14] = Solubility in pH 7.4 buffer; format: physicochemical
[15] = Clearance in mouse hepatocytes assessed per million cells by LC-MS/MS analysis; format: ADME, cell-based, Hepatocyte
In short: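 Intrinsic clearance in primary human hepatocytes ([…] as printed) or mouse hepatocytes, compound 0.5–5 µM; quinidine or ketoconazole added to define CYP2D6/CYP3A4 contribution; LC-MS/MS analysis.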

Pancreatic islet = experiment: Inhibition of GLP1(9-36)NH2-mediated glucose-stimulated insulin secretion in dispersed GLP-1(-/-) mouse pancreatic islets at 10 uM incubated for 2 hrs by ELISA; format: functional, cell-based

Chain of Cytochrome P450 3A4 (P08684 whole entry): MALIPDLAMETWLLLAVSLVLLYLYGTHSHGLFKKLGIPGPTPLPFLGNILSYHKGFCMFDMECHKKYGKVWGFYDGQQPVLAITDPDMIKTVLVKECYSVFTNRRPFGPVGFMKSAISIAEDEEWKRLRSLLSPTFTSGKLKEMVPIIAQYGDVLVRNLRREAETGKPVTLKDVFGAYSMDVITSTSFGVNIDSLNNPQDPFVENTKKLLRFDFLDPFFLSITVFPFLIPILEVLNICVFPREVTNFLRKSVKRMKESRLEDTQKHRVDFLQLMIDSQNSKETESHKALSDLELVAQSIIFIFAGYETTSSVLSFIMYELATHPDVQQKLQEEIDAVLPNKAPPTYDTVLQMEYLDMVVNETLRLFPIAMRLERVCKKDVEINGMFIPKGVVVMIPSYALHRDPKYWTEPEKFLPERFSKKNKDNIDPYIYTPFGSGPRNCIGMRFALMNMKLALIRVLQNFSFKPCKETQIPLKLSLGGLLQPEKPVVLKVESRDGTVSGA
Chain of Voltage-gated inwardly rectifying potassium channel KCNH2 (Q12809 whole entry): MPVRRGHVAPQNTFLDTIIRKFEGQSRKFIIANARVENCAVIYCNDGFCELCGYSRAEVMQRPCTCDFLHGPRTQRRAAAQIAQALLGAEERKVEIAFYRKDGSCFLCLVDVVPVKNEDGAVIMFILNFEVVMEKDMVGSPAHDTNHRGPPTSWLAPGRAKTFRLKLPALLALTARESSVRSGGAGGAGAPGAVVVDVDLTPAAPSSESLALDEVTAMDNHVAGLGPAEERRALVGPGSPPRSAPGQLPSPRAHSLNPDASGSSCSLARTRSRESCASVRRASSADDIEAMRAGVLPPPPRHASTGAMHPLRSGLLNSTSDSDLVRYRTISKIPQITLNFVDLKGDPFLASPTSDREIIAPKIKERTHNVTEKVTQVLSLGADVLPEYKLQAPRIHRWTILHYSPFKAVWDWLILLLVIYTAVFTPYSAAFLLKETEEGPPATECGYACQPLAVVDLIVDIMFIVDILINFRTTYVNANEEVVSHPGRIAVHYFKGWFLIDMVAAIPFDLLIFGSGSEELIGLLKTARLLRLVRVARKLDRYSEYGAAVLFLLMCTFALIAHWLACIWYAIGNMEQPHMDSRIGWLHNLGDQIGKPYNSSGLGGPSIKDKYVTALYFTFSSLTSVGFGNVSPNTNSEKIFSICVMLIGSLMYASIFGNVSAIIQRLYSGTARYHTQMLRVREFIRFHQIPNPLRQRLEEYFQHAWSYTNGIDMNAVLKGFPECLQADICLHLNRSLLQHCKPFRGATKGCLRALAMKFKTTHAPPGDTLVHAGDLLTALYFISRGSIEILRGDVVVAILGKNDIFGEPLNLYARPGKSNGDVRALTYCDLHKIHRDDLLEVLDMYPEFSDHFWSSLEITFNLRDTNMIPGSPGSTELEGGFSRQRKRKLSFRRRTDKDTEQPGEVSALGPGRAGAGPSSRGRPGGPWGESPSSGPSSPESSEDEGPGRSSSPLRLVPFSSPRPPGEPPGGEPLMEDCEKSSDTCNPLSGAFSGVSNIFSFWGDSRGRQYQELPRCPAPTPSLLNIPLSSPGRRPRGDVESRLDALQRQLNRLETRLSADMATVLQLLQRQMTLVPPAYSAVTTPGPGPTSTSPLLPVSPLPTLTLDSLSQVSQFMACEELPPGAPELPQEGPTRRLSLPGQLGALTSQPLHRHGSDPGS

SMILES	Activity (Mus musculus [1])	bioavailability [2] [%]	Cmax [3] [ng/mL]	Stability [4] [%]	IC50 [5] [µM]	Vd [6] [L/kg]	AUClast [7] [ng·h/mL]	bioavailability [8] [%]	permeability [9] [×10⁻⁷ cm/s]	AUC(0-t) at 24 h [10] [ng·h/mL]	IC50 (Cytochrome P450 3A4) [µM]	dose excreted [11] [%]	Stability [12] [%]	Activity (Mus musculus [13])	solubility [14] [µM]	CLH [15] [mL/h/10^6 cells]	inhibition (Pancreatic islet)
CC(C)(C)OC(=O)n1c2c(c3ccccc31)C[C@H]1C(=O)N3C[C@@H](CC(=O)O)C[C@H]3[C@@H]2N1C(=O)CC1CCC(F)(F)CC1	Active	100	227	100	> 30	0.934	110	7.2	0.18	109	> 50	74	98	inactive	> 853	0.145	
CC(O)CCN1C[C@H]2c3c(c4ccccc4n3C(=O)OC(C)(C)C)C[C@@H](C1=O)N2C(=O)CC1CCC(F)(F)CC1 (some centres not stated)																	Active

From ChEMBL document CHEMBL4354813, “Design, Synthesis, and Pharmacological Evaluation of Potent Positive Allosteric Modulators of the Glucagon-like Peptide-1 Receptor (GLP-1R)” (J Med Chem, 2020)
